Measured values pooled from the literature.
Lines come from different studies, so protocols differ. Values after ≈ are worked out from the molar mass of the structure shown.
Organism: Mycobacterium tuberculosis
Effect on: microbial growth

SMILES | method | strain | time | quantity | result
CCCCCCC#Cc1cncc(-c2nnc(SCc3cc(C(F)(F)F)cc(C(F)(F)F)c3)n2CCCN)c1 | resazurin | ERDMAN |  | IC50 | 3.1 µM
Cc1ccc(-c2cc(NCCc3ccc(OC(F)(F)F)cc3)n3cnnc3n2)o1 |  | H37RV |  | MIC | 0.46 µM
CCc1cc(=O)c2c(OCC(O)CN3CCCCC3)c3ccoc3c(OC)c2o1 (stereo not shown) | resazurin | H37RV | 21 days | MIC | 64 µg/mL
COc1ccc(-c2cc(C(F)(F)F)c3c(N)c(C(=O)NC(C)C4CCCCC4)sc3n2)cc1 (stereo not shown) |  | H37RV |  | IC50 | 0.93 µM
Clc1ccc(CCNc2cc(-c3ccccn3)nc3nnc(C4CC4)n23)cc1 |  | H37RV |  | MIC | 36 µM
CC[C@@H](CO)NCCN[C@@H](CC)CO | resazurin |  | 21 days | MIC | 0.5 µg/mL
Cc1nnc2nc(-c3ccccn3)cc(NCCc3ccc(Cl)cc3)n12 |  | H37RV |  | MIC | 24 µM
COc1ccc(-c2cc(C(F)(F)F)c3c(N)c(C(=O)NCCSC)sc3n2)cc1 |  | H37RV |  | IC50 | 42 µM
COC(=O)OCc1cc2[nH]c(=S)n(Cc3cccnc3)c(=O)c2cc1Cl |  | H37RV |  | MIC90 | 3.42 µM (≈ 1.34 µg/mL)
COc1ccc(-c2cc(C(F)(F)F)c3c(N)c(C(=O)NCCc4ccccc4)sc3n2)cc1 |  | H37RV |  | IC50 | > 100 µM
NC(=O)c1cc(Br)ccc1OCCc1cccc(F)c1 |  |  |  | IC50 | 2 µM
CCCCCCC#Cc1cncc(-c2nnc(SC[C@H]3O[C@@H](n4ccc(=O)[nH]c4=O)[C@H](O)[C@@H]3O)n2C)c1 | resazurin | ERDMAN |  | IC50 | 98 µM
O=C(OCc1cc2[nH]c(=S)n(Cc3cncnc3)c(=O)c2cc1Cl)Oc1ccccc1 |  | H37RV |  | MIC90 | 1.94 µM (≈ 0.882 µg/mL)
COc1ccc(-c2cc(C(F)(F)F)c3c(N)c(C(=O)NC45CC6CC(CC(O)(C6)C4)C5)sc3n2)cc1 |  | H37RV |  | IC50 | > 100 µM
CCc1cc(=O)c2c(OCC(O)CN3CCOCC3)c3ccoc3c(OC)c2o1 (stereo not shown) | resazurin | H37RV | 21 days | MIC | 256 µg/mL
NNC(=O)c1ccncc1 |  | H37RV |  | MIC50 | 0.56 µg/mL (≈ 4.08 µM)
O=c1c2cc(Cl)c(CF)cc2[nH]c(=S)n1Cc1cccnc1 |  | H37RV |  | MIC90 | 6.72 µM (≈ 2.26 µg/mL)
COc1ccc(-c2cc(C(F)(F)F)c3c(N)c(C(=O)Nc4ccc(C)cc4C)sc3n2)cc1 |  | H37RV |  | IC50 | > 100 µM
CCCCCCC#Cc1cncc(-c2nnc(SCc3ccc([N+](=O)[O-])o3)n2CCCN)c1 | resazurin | ERDMAN |  | IC50 | 12 µM

SMILES | method | strain | time | quantity | result
CCc1ccc(CCNc2cc(-c3ccco3)nc3nncn23)cc1 |  | H37RV |  | MIC | 0.43 µM
CCCCCCC#Cc1cncc(-c2nnc(SC[C@H]3O[C@@H](n4ccc(=O)[nH]c4=O)[C@H](O)[C@@H]3O)n2CCCN)c1 | resazurin | ERDMAN |  | IC50 | > 200 µM
C[C@H](N)C(=O)OCc1cc2[nH]c(=S)n(Cc3cncnc3)c(=O)c2cc1Cl |  | H37RV |  | MIC90 | 4.22 µM (≈ 1.71 µg/mL)
CCCCCCC#Cc1cncc(-c2nnc(SCc3cc([N+](=O)[O-])cc([N+](=O)[O-])c3)n2CCOC2OC(CN)C(O)C2O)c1 (stereo not shown) | resazurin | ERDMAN |  | IC50 | 18 µM
COc1ccc(CCNc2cc(-c3ccccn3)nc3nncn23)cc1 |  | H37RV |  | MIC | 0.39 µM
CNC(=O)c1cc(C(F)F)ccc1OCCc1cccc(F)c1 |  |  |  | IC50 | 0.73 µM
N#Cc1cc2c(=O)n(Cc3cccnc3)c(=S)[nH]c2cn1 |  | H37RV |  | MIC90 | 85.8 µM (≈ 25.3 µg/mL)
NCC[C@H](O)C(=O)N[C@@H]1C[C@H](N)[C@@H](O[C@H]2O[C@H](CN)[C@@H](O)[C@H](O)[C@H]2O)[C@H](O)[C@H]1O[C@H]1O[C@H](CO)[C@@H](O)[C@H](N)[C@H]1O |  | H37RV |  | MIC50 | 1.2 µg/mL (≈ 2.05 µM)
COc1ccc(CCNc2cc(-c3ccccn3)nc3cc(C4CC4)nn23)cc1 |  | H37RV |  | MIC | 42 µM
CO[C@H]1/C=C/O[C@@]2(C)Oc3c(C)c(O)c4c(O)c(c(/C=N/N5CCN(C)CC5)c(O)c4c3C2=O)NC(=O)/C(C)=C\C=C\[C@H](C)[C@H](O)[C@@H](C)[C@@H](O)[C@@H](C)[C@H](OC(C)=O)[C@@H]1C |  |  |  | MIC50 | 0.01 µg/mL (≈ 0.0122 µM)
O=c1c2cc(Cl)c(CO)cc2[nH]c(=S)n1Cc1cncc(-c2nnn[nH]2)c1 |  | H37RV |  | MIC90 | 59.2 µM (≈ 23.8 µg/mL)
COc1ccc(-c2cc(C(F)(F)F)c3c(N)c(C(=O)Nc4cc(C)ccc4C)sc3n2)cc1 |  | H37RV |  | IC50 | > 100 µM
CC(c1cccnc1)n1c(=S)[nH]c2cc(CO)c(Cl)cc2c1=O (stereo not shown) |  | H37RV |  | MIC90 | > 100 µM
FC(F)(F)c1ccc(CCNc2cc(-c3ccccn3)nc3nncn23)cc1 |  | H37RV |  | IC90 | 0.53 µM
Nc1c(C(=O)N2CCOCC2)sc2nc(Cl)ccc12 |  | H37RV |  | IC50 | > 100 µM
Cc1ccc(-c2cc(NCCc3ccc(F)cc3)n3cnnc3n2)o1 |  | H37RV |  | MIC | 19 µM
COc1ccc(-c2cc(C(F)(F)F)c3c(N)c(C(=O)N4CCC4)sc3n2)cc1 |  | H37RV |  | IC50 | > 100 µM
COC(=O)c1cc2[nH]c(=S)n(Cc3cccnc3)c(=O)c2cc1Cl |  | H37RV |  | MIC90 | > 100 µM
